Test results from ChEMBL document CHEMBL2413001, “Exploring pyrimidine-substituted curcumin analogues: design, synthesis and effects on EGFR signaling” (Bioorg Med Chem, 2013).
Blank lines part the entries; values can stand above or below the compound they belong to. The source made the active and inactive calls. No cut-off for these calls is given here.

Legend:
HT-29 [1] = assay: Cell cycle arrest in human HT-29 cells assessed as accumulation at G0/G1 phase at 5 uM after 24 hrs by flow cytometry relative to control; format: functional, cell-based
How it was run: (§1)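 HCT116 or HT29 cells seeded at 4 × 10⁴ cells/ml in 6-well plates and left 24 h to attach, then exposed for 24 h in complete McCoy's 5A (5% FBS) with 0.1% DMSO final, at 5, 10 or 20 µM. Floating and trypsinized cells were pooled, PBS-washed, fixed overnight in 70% ethanol at 4 °C and stained with PI/RNase for 15 min at room temperature. Flow DNA content gave G0/G1, S and G2/M fractions as fold of control, from three independent assays.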

HT-29 [2] = assay: Cell cycle arrest in human HT-29 cells assessed as increase in G2/M population at 20 uM after 24 hrs by flow cytometry relative to control; format: functional; how it was run: as §1
HT-29 [3] = assay: Cytotoxicity against human HT-29 cells assessed as growth inhibition after 48 hrs by resazurin assay; format: functional, cell-based; conditions: for IC50: HT-29, 48 h
How it was run: (§2)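 HCT116 or HT29 seeded at 2000 cells/well, grown 24 h, then given fresh complete McCoy's 5A (5% FBS, 0.1% DMSO final) containing serial compound concentrations for 48 h. Resazurin was added for 16 h and fluorescence read at ex 544/em 595 nm as a measure of living cells. IC50 was calculated by the Logit approach; values are mean ± SD.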

[4] = target: Epidermal growth factor receptor (Homo sapiens) (UniProt P00533); assay: Inhibition of EGFR signaling in human HCT116 cells assessed as inhibition of cyclin D1 expression after 24 hrs by Western blot analysis; format: cell-based; conditions: HCT-116
HT-29 [5] = assay: Cell cycle arrest in human HT-29 cells assessed as increase in G2/M population at 5 uM after 24 hrs by flow cytometry relative to control; format: functional; how it was run: as §1
[6] = target: Epidermal growth factor receptor (Homo sapiens) (UniProt P00533); assay: Inhibition of EGFR signaling in human HCT116 cells assessed as induction of p21 WAF-1/CIP-1 expression at 20 uM after 24 hrs by Western blot analysis relative to control; format: cell-based; conditions: HCT-116
HCT-116 [7] = assay: Induction of apoptosis in human HCT116 cells assessed as ratio of Bax to Bcl-2 expression at 10 uM after 72 hrs by Western blot analysis relative to control; format: functional
How it was run: (§3)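 HCT116 only, seeded at 8 × 10⁴ cells/ml in 15 cm dishes for 24 h, then treated for 72 h at 20 µM or at 5, 10 and 20 µM. Lysed in Triton lysis buffer (pH 7.5) with inhibitors, sonicated, and protein assayed by BCA. Western blots were developed by ECL. Band intensities were normalized to β-actin, as means of three independent experiments; the Bax/Bcl-2 ratio was expressed relative to untreated control.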

HT-29 [8] = assay: Inhibition of EGFR protein expression in human HT-29 cells after 72 hrs by Western blot analysis; format: functional, cell-based
How it was run: (§4)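 HCT116 or HT29 seeded at 8 × 10⁴ cells/ml in 15 cm dishes for 24 h, then treated for 72 h at 20 µM or at 5, 10 and 20 µM. Whole-cell lysates were made in Tris-HCl/NaCl/Triton buffer with phosphatase and protease inhibitors (pH 7.5), sonicated and cleared at 10,000g; protein was measured by BCA. Blots were blocked in 5% milk/TBST and developed by ECL. P-EGFR(Tyr1068) and total EGFR bands were normalized to β-tubulin, as means of three experiments.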

HCT-116 [9] = assay: Induction of apoptosis in human HCT116 cells assessed as increase in Bax expression after 72 hrs by Western blot analysis; format: functional, cell-based; how it was run: as §3
[10] = target: Epidermal growth factor receptor (Homo sapiens) (UniProt P00533); assay: Inhibition of EGFR signaling in human HCT116 cells assessed as effect on CDK4 expression at 5 to 20 uM after 24 hrs by Western blot analysis; format: cell-based; conditions: HCT-116
HCT-116 [11] = assay: Induction of apoptosis in human HCT116 cells assessed as ratio of Bax to Bcl-2 expression at 20 uM after 72 hrs by Western blot analysis relative to control; format: functional; how it was run: as §3
[12] = target: Epidermal growth factor receptor (Homo sapiens) (UniProt P00533); assay: Inhibition of EGFR phosphorylation at Tyr1068 residue in human HT-29 cells after 72 hrs by Western blot analysis; format: cell-based; how it was run: as §4
HCT-116 [13] = assay: Induction of apoptosis in human HCT116 cells assessed as reduction in Bcl-2 expression after 72 hrs by Western blot analysis; format: functional, cell-based; how it was run: as §3
HCT-116 [14] = assay: Cell cycle arrest in human HCT116 cells assessed as increase in G2/M population at 10 uM after 24 hrs by flow cytometry relative to control; format: functional; how it was run: as §1
HCT-116 [15] = assay: Induction of apoptosis in human HCT116 cells assessed as effect on HSP-90 expression after 72 hrs by Western blot analysis; format: functional, cell-based; how it was run: as §3
HCT-116 [16] = assay: Cell cycle arrest in human HCT116 cells assessed as increase in G2/M population at 5 uM after 24 hrs by flow cytometry relative to control; format: functional; how it was run: as §1
HCT-116 [17] = assay: Cell cycle arrest in human HCT116 cells assessed as increase in G2/M population at 20 uM after 24 hrs by flow cytometry relative to control; format: functional; how it was run: as §1
[18] = target: Epidermal growth factor receptor (Homo sapiens) (UniProt P00533); assay: Inhibition of EGFR signaling in human HCT116 cells assessed as inhibition of cyclin E1 expression after 24 hrs by Western blot analysis; format: cell-based; conditions: HCT-116
[19] = target: Epidermal growth factor receptor (Homo sapiens) (UniProt P00533); assay: Inhibition of EGFR signaling in human HCT116 cells assessed as induction of p21 WAF-1/CIP-1 expression at 5 uM after 24 hrs by Western blot analysis relative to control; format: cell-based; conditions: HCT-116
HCT-116 [20] = assay: Induction of apoptosis in human HCT116 cells assessed as ratio of Bax to Bcl-2 expression at 5 uM after 72 hrs by Western blot analysis relative to control; format: functional; how it was run: as §3
HCT-116 [21] = assay: Induction of apoptosis in human HCT116 cells assessed as PARP cleavage after 72 hrs by Western blot analysis; format: functional, cell-based; how it was run: as §3
[22] = target: Epidermal growth factor receptor (Homo sapiens) (UniProt P00533); assay: Inhibition of EGFR signaling in human HCT116 cells assessed as inhibition of Rb expression after 24 hrs by Western blot analysis; format: cell-based; conditions: HCT-116
HCT-116 [23] = assay: Inhibition of EGFR protein expression in human HCT116 cells after 72 hrs by Western blot analysis; format: functional, cell-based; how it was run: as §4
HCT-116 [24] = assay: Cytotoxicity against human HCT116 cells assessed as growth inhibition after 48 hrs by resazurin assay; format: functional, cell-based; conditions: for IC50: HCT-116, 48 h; how it was run: as §2
HCT-116 [25] = assay: Cell cycle arrest in human HCT116 cells assessed as accumulation at G0/G1 phase at 5 uM after 24 hrs by flow cytometry relative to control; format: functional, cell-based; how it was run: as §1
[26] = target: Epidermal growth factor receptor (Homo sapiens) (UniProt P00533); assay: Inhibition of EGFR signaling in human HCT116 cells assessed as induction of p21 WAF-1/CIP-1 expression at 10 uM after 24 hrs by Western blot analysis relative to control; format: cell-based; conditions: HCT-116
HCT-116 [27] = assay: Induction of apoptosis in human HCT116 cells assessed as caspase-3 activation after 72 hrs by Western blot analysis; format: functional, cell-based; how it was run: as §3
HCT-116 [28] = assay: Induction of apoptosis in human HCT116 cells assessed as effect on HSP-70 expression after 72 hrs by Western blot analysis; format: functional, cell-based; how it was run: as §3
HT-29 [29] = assay: Cell cycle arrest in human HT-29 cells assessed as increase in G2/M population at 10 uM after 24 hrs by flow cytometry relative to control; format: functional; how it was run: as §1
[30] = target: Epidermal growth factor receptor (Homo sapiens) (UniProt P00533); assay: Inhibition of EGFR phosphorylation at Tyr1068 residue in human HCT116 cells after 72 hrs by Western blot analysis; format: cell-based; conditions: HCT-116; how it was run: as §4
[31] = target: Epidermal growth factor receptor (Homo sapiens) (UniProt P00533); assay: Inhibition of EGFR signaling in human HCT116 cells assessed as effect on CDK2 expression at 5 to 20 uM after 24 hrs by Western blot analysis; format: cell-based; conditions: HCT-116

Epidermal growth factor receptor (Homo sapiens), sequence (P00533 whole entry): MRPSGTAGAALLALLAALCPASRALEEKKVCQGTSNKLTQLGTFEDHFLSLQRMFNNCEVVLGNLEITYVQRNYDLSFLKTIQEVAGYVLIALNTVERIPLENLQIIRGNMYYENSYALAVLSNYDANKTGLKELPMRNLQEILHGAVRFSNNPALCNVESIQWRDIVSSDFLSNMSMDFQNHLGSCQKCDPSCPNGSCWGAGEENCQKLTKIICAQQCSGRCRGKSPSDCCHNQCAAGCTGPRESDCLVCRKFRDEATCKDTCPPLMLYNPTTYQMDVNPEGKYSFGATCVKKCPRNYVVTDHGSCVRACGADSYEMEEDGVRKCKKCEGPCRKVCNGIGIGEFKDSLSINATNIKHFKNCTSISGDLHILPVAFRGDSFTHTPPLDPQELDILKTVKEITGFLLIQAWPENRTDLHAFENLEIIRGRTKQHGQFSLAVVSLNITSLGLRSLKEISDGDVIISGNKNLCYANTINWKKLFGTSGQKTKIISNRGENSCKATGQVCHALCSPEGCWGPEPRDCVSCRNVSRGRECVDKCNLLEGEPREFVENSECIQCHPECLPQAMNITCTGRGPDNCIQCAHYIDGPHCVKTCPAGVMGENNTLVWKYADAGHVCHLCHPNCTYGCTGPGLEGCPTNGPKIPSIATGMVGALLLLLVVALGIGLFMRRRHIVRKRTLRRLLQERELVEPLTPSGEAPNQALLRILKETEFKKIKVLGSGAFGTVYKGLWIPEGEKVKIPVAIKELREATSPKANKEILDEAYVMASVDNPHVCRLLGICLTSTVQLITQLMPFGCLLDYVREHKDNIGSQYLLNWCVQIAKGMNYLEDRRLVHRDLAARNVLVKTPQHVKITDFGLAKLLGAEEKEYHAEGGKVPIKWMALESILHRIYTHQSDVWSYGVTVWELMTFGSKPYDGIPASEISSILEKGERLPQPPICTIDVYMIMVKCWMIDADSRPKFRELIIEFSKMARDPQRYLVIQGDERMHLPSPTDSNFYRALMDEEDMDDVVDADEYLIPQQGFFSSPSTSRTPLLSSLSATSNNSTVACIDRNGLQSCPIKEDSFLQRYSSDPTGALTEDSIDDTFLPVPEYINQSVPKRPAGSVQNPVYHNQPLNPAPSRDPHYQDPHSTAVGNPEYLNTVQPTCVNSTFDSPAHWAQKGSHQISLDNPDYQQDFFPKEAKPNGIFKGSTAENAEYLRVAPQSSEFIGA

inhibition [4]: Dose-dependent effect
fold change (FC) [6]: 25.7
inhibition [10]: inactive
inhibition [12]: Dose-dependent effect
inhibition [18]: Dose-dependent effect
fold change (FC) [19]: 21.4
inhibition [22]: Dose-dependent effect
fold change (FC) [26]: 28.6
inhibition [30]: Dose-dependent effect
inhibition [31]: inactive
SMILES: COc1ccc(/C=C/c2cc(/C=C/c3ccc(OC)c(OC)c3)nc(NCCO)n2)cc1OC
Activity (HT-29 [1]): Active
fold change (FC) (HT-29 [2]): 2.4
growth inhibition (GI) (HT-29 [3]): Dose-dependent effect
IC50 (HT-29 [3]): 7.1 µM
fold change (FC) (HT-29 [5]): 1.86
Ratio (HCT-116 [7]): 17
inhibition (HT-29 [8]): Dose-dependent effect
Activity (HCT-116 [9]): Dose-dependent effect
Ratio (HCT-116 [11]): 19
Activity (HCT-116 [13]): Dose-dependent effect
fold change (FC) (HCT-116 [14]): 1.78
Activity (HCT-116 [15]): Dose-dependent effect
fold change (FC) (HCT-116 [16]): 1.54
fold change (FC) (HCT-116 [17]): 2.05
Ratio (HCT-116 [20]): 2.1
Activity (HCT-116 [21]): Dose-dependent effect
inhibition (HCT-116 [23]): Dose-dependent effect
growth inhibition (GI) (HCT-116 [24]): Dose-dependent effect
IC50 (HCT-116 [24]): 6.2 µM
Activity (HCT-116 [25]): Active
Activity (HCT-116 [27]): Dose-dependent effect
Activity (HCT-116 [28]): Dose-dependent effect
fold change (FC) (HT-29 [29]): 1.94

SMILES: CCCNc1nc(/C=C/c2ccc(OC)c(OC)c2)cc(/C=C/c2ccc(OC)c(OC)c2)n1
growth inhibition (GI) (HT-29 [3]): Dose-dependent effect
IC50 (HT-29 [3]): > 100 µM
growth inhibition (GI) (HCT-116 [24]): Dose-dependent effect
IC50 (HCT-116 [24]): 28 µM

SMILES: CCCNc1nc(/C=C/c2cc(OC)c(OC)c(OC)c2)cc(/C=C/c2cc(OC)c(OC)c(OC)c2)n1
IC50 (HT-29 [3]): > 100 µM
growth inhibition (GI) (HCT-116 [24]): Dose-dependent effect
IC50 (HCT-116 [24]): 21.9 µM
